Data: ChEMBL document CHEMBL1125037, “Synthesis and antihypertensive activity of 4-(1,2-dihydro-2-oxo-1-pyridyl)-2H-1-benzopyrans and related compounds, new potassium channel activators” (1990)

Experiments:
[1] = tested on: Rattus norvegicus; experiment: Dose required to reduce blood pressure by 30 mmHg after (po) administration in conscious spontaneously hypertensive rat; assay type: functional
Method in brief: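 Conscious male Okamoto-strain SHR (280-330 g, >180 mmHg) were given two to four oral doses beyond the 1 mg/kg screen. Mean arterial pressure was recorded directly via an aortic catheter in unrestrained rats. The ED30, the dose in µg/kg lowering pressure by 30 mmHg, came from linear regression of effect vs log dose.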

[2] = tested on: Rattus norvegicus; experiment: Antihypertensive effect after 1 mg/kg (po) administration in conscious spontaneously hypertensive rat (over a time period of 0-210 minutes).; assay type: functional
Method in brief: (§1)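 Male Okamoto-strain SHR (280-330 g, blood pressure >180 mmHg), conscious and unrestrained, given 1 mg/kg orally as a screening dose. Mean arterial pressure was recorded directly and continuously via an aortic catheter from 1 h before to 3.5 h after dosing. The effect is the mean of the maximum individual changes over 3.5 h; N ≥ 3.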

[3] = tested on: Rattus norvegicus; experiment: Dose required to reduce mean blood pressure after 20 hr following (po) administration conscious spontaneously hypertensive rat; assay type: functional
[4] = tested on: Rattus norvegicus; experiment: Dose required to reduce mean blood pressure after 2 hr following (po) administration conscious spontaneously hypertensive rat; assay type: functional
[5] = Ratio of ED30(20h) to ED30(2h) was determined; assay type: functional
[6] = tested on: Rattus norvegicus; experiment: Dose required to reduce mean blood pressure was determined after 20h following(po) administration in conscious spontaneously hypertensive rat; assay type: functional
[7] = tested on: Rattus norvegicus; experiment: Dose required to reduce mean blood pressure was determined after 2 hr following(po) administration in conscious spontaneously hypertensive rat; assay type: functional
[8] = tested on: Rattus norvegicus; experiment: Antihypertensive effect after 1 mg/kg (po) administration in conscious spontaneously hypertensive rat (over a time period of 0-210 min).; assay type: functional, organism-based; set-up: dose 1 mg/kg; method in brief: as §1

Structure (SMILES) | ED30 [1] [mg/kg] | Max fall in blood pressure [2] [mmHg] | ED30 [3] [mg/kg] | ED30 [4] [mg/kg] | Ratio [5] | Max fall in blood pressure [8] | further results
COC(=N)c1ccc2c(c1)C(N1CCCC1=O)[C@H](O)C(C)(C)O2 (some centres undefined) | 0.083 | 76 | – | – | – | – | –
CC1(C)C=C(n2cc(N)ccc2=O)c2cc(C#N)ccc2O1 | 0.206 | 94 | 1.61 | 0.341 | 4.7 | – | –
CC1(C)Oc2ccc(C#N)cc2[C@H](N2CCCC2=O)[C@H]1O [(-)-CROMAKALIM] | 0.11 | 78 | 0.603 | 0.131 | 4.6 | – | –
CC(=O)c1ccc2c(c1)C(n1ccccc1=O)=CC(C)(C)O2 | 0.025 | 130 | 0.546 | 0.074 | 7.4 | – | –
CC1(C)Oc2ccc(C#N)cc2[C@@H](n2ccccc2=O)[C@@H]1O [EMAKALIM] | 0.05 | 108 | – | – | 3.1 | – | ED30 [6]: 0.138 mg/kg; ED30 [7]: 0.045 mg/kg
CC1(C)C=C(n2ccncc2=O)c2cc(C#N)ccc2O1 | 0.022 | 105 | 0.357 | 0.038 | 9.4 | – | –
COC(=O)c1ccc2c(c1)C(n1ccccc1=O)=CC(C)(C)O2 | 0.202 | 98 | 2.06 | 0.573 | 3.6 | – | –
CC1(C)Oc2ccc(C#N)cc2C(N2N=CCCC2=O)[C@@H]1O (some centres undefined) | 0.211 | 63 | 0.148 | 0.056 | 2.6 | – | –
CC1(C)Oc2ccc(C#N)cc2C(n2ncccc2=O)[C@@H]1O (some centres undefined) | 0.036 | 77 | 0.082 | 0.045 | 1.8 | – | –
CC1(C)Oc2ccc(C#N)cc2[C@@H](n2ccccc2=O)[C@@H]1OC=O | 0.03 | 101 | 0.416 | 0.067 | 6.2 | – | –
CC1(C)Oc2ccc(C#N)cc2[C@]2(n3ccccc3=O)O[C@H]12 | 0.202 | 69 | – | – | – | – | –
COc1ccn([C@@H]2c3cc(C#N)ccc3OC(C)(C)[C@H]2O)c(=O)c1 | 0.197 | 73 | – | – | – | – | –
CC1(C)Oc2ccc([N+](=O)[O-])cc2[C@]2(n3ccccc3=O)O[C@H]12 | 0.06 | 118 | – | – | – | – | –
CC(=O)O[C@H]1[C@H](n2ccccc2=O)c2cc(C#N)ccc2OC1(C)C | 0.106 | 89 | 0.405 | 0.112 | 3.6 | – | –
CC1(C)C=C(n2cc(Cl)c(=O)c(Cl)c2)c2cc(C#N)ccc2O1 | – | – | – | – | – | Not significant | –
CC1(C)Oc2ccc(C#N)cc2[C@@H](N2CCCCC2=N)[C@@H]1O | – | – | – | – | – | Not significant | –
Cc1csc(-c2ccc3c(c2)C(N2CCCC2=O)[C@H](O)C(C)(C)O3)n1 (some centres undefined) | – | – | – | – | – | Not significant | –
CC1(C)C=C(n2ccccc2=O)c2cc(Br)ccc2O1 | 0.11 | 131 | 1.27 | 0.069 | 18.4 | – | –
CC1(C)Oc2ccc(-c3nc4ccccc4[nH]3)cc2C(N2CCCC2=O)[C@@H]1O (some centres undefined) | – | – | – | – | – | Not significant | –
O=c1ccccn1C1=CC2(CCCC2)Oc2ccc([N+](=O)[O-])cc21 | – | – | – | – | – | Not significant | –
CC1(C)Oc2ccc(C#N)cc2C(n2cc(Cl)c(=O)c(Cl)c2)[C@@H]1O (some centres undefined) | – | – | – | – | – | Not significant | –
CC1(C)Oc2ccc([N+](=O)[O-])cc2[C@@H](n2ccccc2=O)[C@@H]1OC=O | 0.074 | 129 | – | – | – | – | –

Structure (SMILES) | ED30 [1] [mg/kg] | Max fall in blood pressure [2] [mmHg] | ED30 [3] [mg/kg] | ED30 [4] [mg/kg] | Ratio [5] | Max fall in blood pressure [8] | further results
CC1(C)Oc2ccc(Br)cc2[C@@H](n2ccccc2=O)[C@@H]1O | – | – | – | – | – | Not significant | –
Cc1coc(-c2ccc3c(c2)C(N2CCCC2=O)[C@H](O)C(C)(C)O3)n1 (some centres undefined) | – | – | – | – | – | Not significant | –
CCOc1ccn(C2=CC(C)(C)Oc3ccc(C#N)cc32)c(=O)c1 | 0.017 | 136 | > 1 | 0.137 | > 7.3 | – | –
CC1(C)Oc2ccc(C#N)cc2[C@@H](n2cccc(N)c2=O)[C@@H]1O | – | – | – | – | – | Not significant | –
CN(C)c1cccn([C@@H]2c3cc(C#N)ccc3OC(C)(C)[C@H]2O)c1=O | – | – | – | – | – | Not significant | –
CC1(C)C=C(n2cc(Cl)cc(Cl)c2=O)c2cc(C#N)ccc2O1 | – | – | – | – | – | Not significant | –
CC1(C)C=C(n2ccccc2=O)c2cc(C#N)ccc2O1 [BIMAKALIM] | 0.01 | 142 | 0.186 | 0.036 | 5.2 | – | –
CC1(C)Oc2ccc(C(=N)S)cc2[C@@H](n2ccccc2=O)[C@@H]1O | – | – | – | – | – | Not significant | –
CC1(C)Oc2ccc([N+](=O)[O-])cc2[C@@H](n2ccccc2=O)[C@@H]1O | 0.024 | 113 | – | – | 25.2 | – | ED30 [6]: 0.884 mg/kg; ED30 [7]: 0.035 mg/kg
CC1(C)Oc2ccc(C#N)cc2[C@@H](n2cc(Br)cc(Br)c2=O)[C@@H]1O | – | – | – | – | – | Not significant | –
COC(=O)c1ccc2c(c1)C(n1ccccc1=O)C(=O)C(C)(C)O2 (centres undefined) | – | – | – | – | – | Not significant | –
CCOC(=O)c1ccc2c(c1)[C@@H](n1ccccc1=O)[C@H](O)C(C)(C)O2 | – | – | – | – | – | Not significant | –
CC1(C)Oc2ccc(/N=C/c3ccc(Cl)cc3Cl)cc2C(N2CCCC2=O)[C@@H]1O (some centres undefined) | – | – | – | – | – | Not significant | –
CC1(C)Oc2ccc(NC(=N)S)cc2C(N2CCCC2=O)[C@@H]1O (some centres undefined) | – | – | – | – | – | Not significant | –
COc1ccn(C2=CC(C)(C)Oc3ccc(C#N)cc32)c(=O)c1 | 0.066 | 113 | – | – | – | – | –
CC1(C)Oc2ccc(-c3nn[nH]n3)cc2C(N2CCCC2=O)[C@@H]1O (some centres undefined) | – | – | – | – | – | Not significant | –
CC1(C)Oc2ccc(C#N)cc2[C@@H](n2cc(Cl)cc(Cl)c2=O)[C@@H]1O | – | – | – | – | – | Not significant | –
CC1(C)Oc2ccc(C#N)cc2C(n2ccncc2=O)[C@@H]1O (some centres undefined) | 0.01 | 75 | 1.29 | 0.291 | 4.4 | – | –
CCOc1ccn([C@@H]2c3cc(C#N)ccc3OC(C)(C)[C@H]2O)c(=O)c1 | – | – | – | – | – | Not significant | –
CC1(C)CC(n2ccccc2=O)c2cc(C#N)ccc2O1 (centres undefined) | 0.15 | 92 | – | – | – | – | –
CC1(C)C=C(n2ccccc2=O)c2cc([N+](=O)[O-])ccc2O1 | 0.00083 | 140 | 0.102 | 0.0007 | 146 | – | –
